pIC50: −log10 of the molar value. Values belong to the compound of their own block, whether it stands above or below them.
How the values were obtained:
L6 = assay: Cytotoxicity against rat L6 cells; assay type: cell-based
In short: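 Rat skeletal myoblasts (L-6) grown in RPMI 1640 with 10% FBS and 2 mM L-glutamine, exposed to serial dilutions 90 to 0.123 µg/mL at 37 °C, 5% CO2. Alamar Blue (resazurin) read-out by fluorescence (ex 536/em 588 nm) as percent of control cultures; IC50 from sigmoidal inhibition curves.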

Plasmodium falciparum [1] = assay: Antiplasmodial activity against chloroquine-resistant Plasmodium falciparum K1 assessed as [3H]hypoxanthine incorporation after 48 hrs by beta-plate liquid scintillation counting; assay type: functional, organism-based
In short: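 K1 strain (chloroquine- and pyrimethamine-resistant) in infected human red blood cells, RPMI 1640 with 5% Albumax, exposed to serial dilutions for 48 h at 37 °C under reduced oxygen. 0.5 µCi [3H]-hypoxanthine then added for a further 24 h. Cells harvested onto glass-fiber filters and counted. CPM expressed as % of untreated controls, IC50 taken from sigmoidal curves. Run in duplicate, repeated once.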

[2] = tested on: Trypanosoma brucei rhodesiense; assay: Antitrypanosomal activity against Trypanosoma brucei rhodesiense STIB900 by fluorescence assay; assay type: functional, organism-based
Thamnocephalus platyurus = assay: Cytotoxicity against Thamnocephalus platyurus; assay type: functional
In short: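 Instar II-III larvae hatched from cysts, tested in multiwell plates at six concentrations from 1 to 100 µM, in triplicate. Value derived by nonlinear regression.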

MCF7 = assay: Cytotoxicity against human MCF7 cells; assay type: cell-based
Plasmodium falciparum [3] = assay: Antiplasmodial activity against Plasmodium falciparum W2; assay type: functional, organism-based

SMILES: CC[C@H](C)[C@@H]1NC(=O)[C@H]2CSC(=N2)[C@@H]([C@@H](C)CC)NC(=O)c2csc(n2)CNC(=O)[C@H]2N=C1O[C@@H]2C [AERUCYCLAMIDE A]
pIC50 (L6): < 3.77
pIC50 (Plasmodium falciparum [1]): 5.30
pIC50 [2]: 4.25

SMILES: CC[C@H](C)[C@@H]1NC(=O)c2csc(n2)[C@@H]([C@@H](C)CC)NC(=O)c2csc(n2)CNC(=O)[C@H]2N=C1O[C@@H]2C [AERUCYCLAMIDE B]
pIC50 (L6): 3.92
pIC50 (Plasmodium falciparum [1]): 6.15
pIC50 [2]: 4.80

SMILES: CC[C@H](C)[C@H]1NC(=O)c2coc(n2)[C@H](C(C)C)NC(=O)[C@H]2N=C(O[C@@H]2C)[C@H](C)NC(=O)c2csc1n2 [AERUCYCLAMIDE C]
LC50 (Thamnocephalus platyurus): 70.5 µM
pIC50 (L6): 3.97
pIC50 (Plasmodium falciparum [1]): 5.64
pIC50 [2]: 5.04

SMILES: CSCC[C@@H]1NC(=O)c2csc(n2)CNC(=O)[C@H]2N=C(O[C@@H]2C)[C@H](Cc2ccccc2)NC(=O)[C@@H]2CSC1=N2 [AERUCYCLAMIDE D]
pIC50 (L6): < 3.82
pIC50 (Plasmodium falciparum [1]): 5.20
pIC50 [2]: 4.30

pIC50 (Plasmodium falciparum [3]): 5.09
SMILES: Cc1oc2nc1C(=O)N[C@H](C)c1nc(cs1)C(=O)N[C@H](C(C)C)c1nc(cs1)C(=O)N[C@@H]2C [VENTURAMIDE A]
pIC50 (MCF7): 4.88

pIC50 (Plasmodium falciparum [3]): 5.28
SMILES: Cc1oc2nc1C(=O)N[C@H]([C@@H](C)O)c1nc(cs1)C(=O)N[C@H](C(C)C)c1nc(cs1)C(=O)N[C@@H]2C [VENTURAMIDE B]
pIC50 (MCF7): < 4.27

Source: ChEMBL document CHEMBL1154139, “Isolation of aerucyclamides C and D and structure revision of microcyclamide 7806A: heterocyclic ribosomal peptides from Microcystis aeruginosa PCC 7806 and their antiparasite evaluation” (J Nat Prod, 2008)
